Measured values published in ChEMBL document CHEMBL4152308, “Synthesis and biological evaluation of novel 2-oxo-1,2-dihydroquinoline-4-carboxamide derivatives for the treatment of esophageal squamous cell carcinoma” (Eur J Med Chem, 2018).
One block for each compound: values may come before it. Active and inactive are the calls of the source. The calls are words filed in the database; no cut-off is given here.

Tests used:
KYSE-410 [1] = assay: Antiproliferative activity against human KYSE410 cells after 72 hrs by MTT assay; assay type: functional, cell-based; conditions: KYSE-410, 72 h
Summary of the method: (§1)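 Cells grown as monolayers at 37 °C, 5% CO2, mycoplasma-checked, in exponential phase. Cells seeded in 96-well plates, 24 h attachment, then compound added for 72 h. MTT 0.3 mg/mL for 3 h at 37 °C, DMSO solubilization, absorbance at 570 nm. Inhibition = (1 − A/C) × 100%. IC50 from log(concentration) vs % inhibition plot; triplicate wells, SD from ≥3 independent experiments.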

KYSE-70 cell line = assay: Antiproliferative activity against human KYSE-70 cells after 72 hrs by MTT assay; assay type: functional, cell-based; conditions: KYSE-70, 72 h; summary of the method: as §1
SK-OV-3 = assay: Antiproliferative activity against human SKOV3 cells after 72 hrs by MTT assay; assay type: functional, cell-based; conditions: SK-OV-3, 72 h; summary of the method: as §1
MIA PaCa-2 [2] = assay: Antiproliferative activity against human MIAPaCa2 cells after 72 hrs by MTT assay; assay type: functional, cell-based; conditions: MIA PaCa-2, 72 h; summary of the method: as §1
OVCAR-8 = assay: Antiproliferative activity against human OVCAR8 cells after 72 hrs by MTT assay; assay type: functional, cell-based; conditions: OVCAR-8, 72 h; summary of the method: as §1
KYSE-410 [3] = assay: Induction of autophagy in human KYSE410 cells assessed as increase in LC3B level at 10 to 50 uM after 24 hrs by Western blot analysis; assay type: functional, cell-based
Summary of the method: (§2)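 Cells treated 24 h at indicated concentrations, with bafilomycin for induced-LC3B readouts. Lysis in RIPA with protease inhibitors, BCA protein assay, samples heated 5 min at 100 °C. Equal protein run on 15% SDS-PAGE, transferred to PVDF. Anti-LC3B primary overnight at 4 °C, GAPDH as loading control, anti-rabbit secondary, TBST washes.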

KYSE-410 [4] = assay: Cell cycle arrest in human KYSE410 cells assessed as accumulation at S phase at 5 uM after 24 to 48 hrs by propidium iodide staining based flow cytometry (reference value: 22.3%); assay type: functional
KYSE-410 [5] = assay: Cell cycle arrest in human KYSE410 cells assessed as accumulation at S phase at 1 uM after 24 to 48 hrs by propidium iodide staining based flow cytometry (reference value: 22.3%); assay type: functional
KYSE-410 [6] = assay: Cell cycle arrest in human KYSE410 cells assessed as accumulation at G2 phase at 1 uM after 24 to 48 hrs by propidium iodide staining based flow cytometry (reference value: 12.2%); assay type: functional
KYSE-410 [7] = assay: Cell cycle arrest in human KYSE410 cells assessed as accumulation at G2 phase at 5 uM after 24 to 48 hrs by propidium iodide staining based flow cytometry (reference value: 12.2%); assay type: functional
KYSE-410 [8] = assay: Cell cycle arrest in human KYSE410 cells assessed as accumulation at G1 phase at 5 uM after 24 to 48 hrs by propidium iodide staining based flow cytometry (reference value: 65.4%); assay type: functional
KYSE-410 [9] = assay: Cell cycle arrest in human KYSE410 cells assessed as accumulation at G1 phase at 1 uM after 24 to 48 hrs by propidium iodide staining based flow cytometry (reference value: 65.4%); assay type: functional
MIA PaCa-2 [10] = assay: Inhibition of autophagy in human MIAPaCa2 cells assessed as decrease in bafilomycin-induced LC3B level at 1 to 10 uM after 24 hrs by Western blot analysis; assay type: functional, cell-based; summary of the method: as §2
KYSE-410 [11] = assay: Inhibition of autophagy in human KYSE410 cells assessed as decrease in bafilomycin-induced LC3B level at 1 to 10 uM after 24 hrs by Western blot analysis; assay type: functional, cell-based; summary of the method: as §2

SMILES: C=Cc1ccc2c(C(=O)Nc3cccc(F)c3)cc(=O)[nH]c2c1
IC50 (KYSE-410 [1]): 13.6 µM | IC50 (KYSE-70 cell line): 9.7 µM

SMILES: COc1cccc2c(C(=O)Nc3cc(F)cc(F)c3)cc(=O)[nH]c12
IC50 (KYSE-410 [1]): > 20 µM | IC50 (KYSE-70 cell line): > 20 µM

SMILES: COc1ccccc1NC(=O)c1ccnc2cc(Br)ccc12
IC50 (KYSE-410 [1]): > 20 µM | IC50 (KYSE-70 cell line): > 20 µM

SMILES: O=C(Nc1cccc(C(F)(F)F)c1)c1cc(=O)[nH]c2cc(Br)ccc12
IC50 (KYSE-410 [1]): > 20 µM | IC50 (KYSE-70 cell line): > 20 µM

SMILES: COc1cccc(NC(=O)c2cc(=O)[nH]c3cc(Br)ccc23)c1
IC50 (KYSE-410 [1]): > 20 µM | IC50 (KYSE-70 cell line): > 20 µM

SMILES: O=C(Nc1cccc(F)c1)c1cc(=O)[nH]c2cc(C3CC3)ccc12
IC50 (KYSE-410 [1]): > 20 µM | IC50 (KYSE-70 cell line): > 20 µM

SMILES: O=C(Nc1cccc(F)c1)c1cc(=O)[nH]c2cc(-c3cccnc3F)ccc12
IC50 (KYSE-410 [1]): 11.6 µM | IC50 (KYSE-70 cell line): > 20 µM

SMILES: Cc1cc(-c2ccc3c(C(=O)Nc4cccc(F)c4)cc(=O)[nH]c3c2)c(C)cc1F
IC50 (KYSE-410 [1]): > 20 µM | IC50 (KYSE-70 cell line): > 20 µM

IC50 (SK-OV-3): 16.6 µM | IC50 (MIA PaCa-2 [2]): 19.3 µM | IC50 (OVCAR-8): 22.3 µM
SMILES: O=C(Nc1cccc(F)c1)c1cc(=O)[nH]c2cc(-c3ccc(F)cc3)ccc12
IC50 (KYSE-410 [1]): 10.3 µM | IC50 (KYSE-70 cell line): 3.3 µM

SMILES: O=C(Nc1cc(F)cc(F)c1)c1cc(=O)[nH]c2cc(F)ccc12
IC50 (KYSE-410 [1]): > 20 µM | IC50 (KYSE-70 cell line): > 20 µM

SMILES: CCN(CC)CCCC(C)Nc1ccc(NC(=O)c2cc(=O)[nH]c3cc(F)ccc23)cc1F (centres undefined)
Activity (KYSE-410 [3]): Active | IC50 (KYSE-410 [1]): > 20 µM | IC50 (KYSE-70 cell line): > 20 µM

SMILES: COc1ccc2c(C(=O)Nc3cc(F)cc(F)c3)cc(=O)[nH]c2n1
IC50 (KYSE-410 [1]): > 20 µM | IC50 (KYSE-70 cell line): > 20 µM

SMILES: CCN(CC)CCCC(C)Nc1ccc2c(C(=O)Nc3cccc(F)c3)cc(=O)[nH]c2c1 (centres undefined)
Activity (KYSE-410 [3]): Active | IC50 (KYSE-410 [1]): > 20 µM | IC50 (KYSE-70 cell line): > 20 µM

SMILES: CCN(CC)CCCC(C)Nc1ccnc2cc(Cl)ccc12 (centres undefined) [CHLOROQUINE]
Activity (KYSE-410 [4]): 24.4% | Activity (KYSE-410 [5]): 20.7% | Activity (KYSE-410 [6]): 13.7% | Activity (KYSE-410 [7]): 11.3% | Activity (KYSE-410 [8]): 64.3% | Activity (KYSE-410 [9]): 65.6%

SMILES: O=C(Nc1cc(F)cc(F)c1)c1cc(=O)[nH]c2cc(C(F)(F)F)ccc12
IC50 (KYSE-410 [1]): 17.9 µM | IC50 (KYSE-70 cell line): 14.2 µM

SMILES: O=C(Nc1cccc(F)c1)c1cc(=O)n(O)c2ccccc12
IC50 (KYSE-410 [1]): > 20 µM | IC50 (KYSE-70 cell line): > 20 µM

SMILES: CC(=O)c1ccc(-c2ccc3c(C(=O)Nc4cccc(F)c4)cc(=O)[nH]c3c2)cc1
IC50 (KYSE-410 [1]): > 20 µM | IC50 (KYSE-70 cell line): > 20 µM

SMILES: O=C(Nc1cc(F)cc(F)c1)c1cc(=O)[nH]c2c(O)cccc12
IC50 (KYSE-410 [1]): > 20 µM | IC50 (KYSE-70 cell line): > 20 µM

SMILES: O=C(Nc1ccc(Cl)cc1)c1cc(=O)[nH]c2cc(Br)ccc12
IC50 (KYSE-410 [1]): > 20 µM | IC50 (KYSE-70 cell line): > 20 µM

SMILES: O=C(Nc1cccc(F)c1)c1cc(=O)[nH]c2cc(-c3ccc(F)nc3)ccc12
IC50 (KYSE-410 [1]): > 20 µM | IC50 (KYSE-70 cell line): > 20 µM

SMILES: O=C(Nc1cccc(F)c1)c1cc(=O)[nH]c2cc(-c3ccncc3)ccc12
IC50 (KYSE-410 [1]): > 20 µM | IC50 (KYSE-70 cell line): > 20 µM

SMILES: Cc1ccc(-c2ccc3c(C(=O)Nc4cccc(F)c4)cc(=O)[nH]c3c2)cc1
IC50 (KYSE-410 [1]): > 20 µM | IC50 (KYSE-70 cell line): > 20 µM

SMILES: O=C(Nc1ccc(F)cc1)c1ccnc2cc(Br)ccc12
IC50 (KYSE-410 [1]): > 20 µM | IC50 (KYSE-70 cell line): > 20 µM

SMILES: O=C(Nc1ccc(Cl)cc1)c1ccnc2cc(Br)ccc12
IC50 (KYSE-410 [1]): > 20 µM | IC50 (KYSE-70 cell line): > 20 µM

IC50 (SK-OV-3): 10.6 µM | IC50 (MIA PaCa-2 [2]): 7.5 µM | IC50 (OVCAR-8): 5.8 µM
SMILES: O=C(Nc1cccc(F)c1)c1cc(=O)[nH]c2cc(Br)ccc12
Activity (KYSE-410 [4]): 24% | Activity (KYSE-410 [5]): 25.1% | Activity (KYSE-410 [6]): 13% | Activity (KYSE-410 [7]): 22.4% | Activity (KYSE-410 [8]): 53.6% | inhibition (MIA PaCa-2 [10]): Active | IC50 (KYSE-410 [1]): 7.3 µM | IC50 (KYSE-70 cell line): 8.9 µM | inhibition (KYSE-410 [11]): Active | Activity (KYSE-410 [9]): 61.9%

SMILES: O=C(Nc1ccc(F)cc1F)c1cc(=O)[nH]c2cc(Br)ccc12
IC50 (KYSE-410 [1]): > 20 µM | IC50 (KYSE-70 cell line): > 20 µM

SMILES: C#Cc1ccc2c(C(=O)Nc3cccc(F)c3)cc(=O)[nH]c2c1
IC50 (KYSE-410 [1]): 9.7 µM | IC50 (KYSE-70 cell line): 9.5 µM
